Source: PubChem BioAssay
A selection: hits, their analogues and other compounds. The true share with any hit is near 2.4%.
697 NFkB inh – lowers PMA/ionomycin-induced NF-kB signal in 697 B cells. inhibition, % at 4 µM. 697 B-cell NF-kB luciferase reporter, 16 h. hit rate 0.33% among 330,000; in the data active = inhibition above about 35%
NR2E3 ag-1 – activates human photoreceptor nuclear receptor NR2E3; AID 2300; GST-NR2E3/biotin-RetCOR TR-FRET, 1536-well; hit rate 0.12% among 320,000; inhibition of corepressor binding, % at 4.78 µM;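 active = percent inhibition above the cutoff of mean plus 3 SD of all tested compounds, set per screening campaign, cut at about 20% in these data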;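 note: 0% = DMSO wells and 100% = biotin wells as full block of FRET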
Target sequence (Q9Y5X4 whole entry, looked up): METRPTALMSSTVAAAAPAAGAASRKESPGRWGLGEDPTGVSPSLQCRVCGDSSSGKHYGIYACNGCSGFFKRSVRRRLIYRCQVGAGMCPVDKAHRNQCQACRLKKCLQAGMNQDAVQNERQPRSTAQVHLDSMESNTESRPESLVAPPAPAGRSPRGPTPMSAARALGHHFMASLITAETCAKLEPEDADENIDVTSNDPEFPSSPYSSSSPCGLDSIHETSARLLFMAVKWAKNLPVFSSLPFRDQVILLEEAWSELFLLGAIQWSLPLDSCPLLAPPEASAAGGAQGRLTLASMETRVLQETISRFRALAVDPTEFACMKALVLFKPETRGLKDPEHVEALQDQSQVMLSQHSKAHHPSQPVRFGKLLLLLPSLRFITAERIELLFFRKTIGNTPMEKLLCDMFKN
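System: GST-NR2E3 and biotin-RetCOR proteins; probe or stimulus: 7 nM biotin-RetCOR; doses: compound at 4.8 µM, single dose; schedule: Compound–protein incubation for 5 h at 4 °C; detection: time-resolved FRET; read-out: percent inhibition; controls: biotin wells as high control, 0.6% DMSO wells as low control; format: 1536-well plates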
aDG glyco act – alpha-DG glycosylation activation | hit rate 0.22% among 360,000 | activation, % at 10 µM | Pro5-aDG cells, alpha-DG glycosylation AlphaScreen (IIH6); 0% Pro5, 100% B10-LARGE cell signal;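 active = activation of at least 8% versus controls, or a plate z-score of at least 8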;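 note: Pro5 are CHO cells carrying HIG-tagged alpha-DG that lacks glycosylation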
MPTP inh – inhibitors of mitochondrial permeability transition pore | isolated mouse mitochondria, Ca2+ swelling absorbance, 30 min | inhibition, % at 10 µM | hit rate 1.4% among 360,000 | AID 602449;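 active = inhibition of 50% or more, scaled per plate between neutral and stimulator controls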;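 note: 0% = DMSO wells given calcium and 100% = 1 mM EGTA wells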
Jurkat NFkB inh – lowers PMA/ionomycin-induced NF-kB signal in Jurkat cells. PMA/ionomycin-induced NF-kB luciferase reporter, luminescence. inhibition, % at 4 µM. hit rate 0.53% among 330,000; in the data active = inhibition above about 50%
NR2E3 ag-2 – human photoreceptor-specific nuclear receptor agonism. Q9Y5X4. CHO-S Gal4-NCOR/VP16-NR2E3 two-hybrid, luciferase. inhibition of corepressor binding, % at 3.98 µM. hit rate 0.35% among 360,000. AID 602229;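 active = inhibition above the mean of all tested compounds plus 3 SD, cut at about 70% in these data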;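 note: 0% = DMSO with NR2E3 transfected cells and 100% = cells lacking NR2E3 construct; higher means lower luciferase signal from less NR2E3 corepressor binding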
NR2E3 ag confirm – NR2E3 agonism confirmed in two-hybrid assay; CHO-S mammalian two-hybrid NR2E3-NCOR, luciferase luminescence; hit rate 51% among 2,300; inhibition, % at 3.98 µM; shares compounds with NR2E3 ag-2; AID 624378;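 active = average inhibition above a cutoff equal to the mean inhibition of all tested compounds plus one SD, cut at about 70% in these data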;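 note: 0% = DMSO in NR2E3 cells and 100% = DMSO in cells lacking NR2E3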
GAL4-VP16 luc – GAL4-VP16 reporter inhibition in NR2E3 agonist counterscreen; inhibition, % at 3.98 µM; shares compounds with NR2E3 ag-2; AID 624379; hit rate 29% among 2,300; CHO-S GAL4-VP16 luciferase reporter, luminescence;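 active = mean inhibition above a cutoff equal to the average over all tested compounds plus one standard deviation, cut at about 70% in these data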;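 note: luciferase from a UAS reporter driven by GAL4-VP16 transactivation; 0% = DMSO with VP16-transfected cells and 100% = DMSO with cells lacking VP16; higher means less reporter light so more repression of VP16 activity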
Active calls of the source: *; · = no result given.

SMILES | 697 NFkB inh | NR2E3 ag-1 | aDG glyco act | MPTP inh | Jurkat NFkB inh | NR2E3 ag-2 | NR2E3 ag confirm | GAL4-VP16 luc
C[C@@H](C(=O)Nc1ccc2c(c1)OCCO2)n1c(=O)[nH]c2ccccc2c1=O | -47.9 | -5.0 | 0.3 | -1.4 | 16.3 | 61.1 | 41.6 | 1.6
O=C(O)c1cccc(Nc2ccncc2[N+](=O)[O-])c1 | 18.6 | -1.0 | 0.1 | 0.4 | 7.0 | -8.3 | · | ·
CN(C)CCCNCC(=O)Nc1ccccc1N1CCOCC1 | -54.2 | -1.2 | 0.1 | 1.6 | -3.3 | -21.3 | · | ·
CC(C)OCCCNC(=O)c1cc(S(=O)(=O)N2CCc3ccccc32)cn1C | -2.8 | 1.3 | 0.1 | -0.8 | -3.6 | -5.2 | · | ·
Cc1nnsc1C(=O)NC1CCCc2c1cnn2-c1ccc(F)cc1F (stereo not given) | 21.3 | 1.2 | 5.5 | 6.8 | 49.2 | 95.8* | 71.2* | 64.0
COc1cc(CN2CCC(CO)(CCOc3ccccc3)CC2)cc(OC)c1OC | -15.9 | 0.0 | 0.0 | 0.2 | 5.4 | -0.6 | · | ·
COc1ccc(C2C(C#N)=C(C)NC3=C2C(=O)c2ccccc23)cc1 (stereo not given) | -2.0 | 2.6 | -0.3 | 0.7 | 2.5 | -12.3 | · | ·
COc1ccc([C@@]23Oc4cc(OC)cc(OC)c4[C@]2(O)[C@H](O)[C@H](C(=O)N(C)C)[C@H]3c2ccccc2)cc1 | · | · | -0.3 | 1.5 | · | 101.4* | 98.4* | 96.0*
Cc1ccc(NC(=S)NC(NC(=O)N(C)C)C(Cl)(Cl)Cl)cc1 (stereo not given) | 9.4 | -0.2 | 0.2 | 1.4 | -3.8 | 1.7 | · | ·
Cc1ccc(Cc2cnc(N3C(=N)SC(c4ccccc4)C3=O)s2)cc1 (stereo not given) | 0.9 | -4.2 | 0.2 | 16.5 | 8.2 | 36.9 | · | ·
COc1ccc(OC(=O)Cc2cccc3ccccc23)cc1 | · | 0.7 | 0.0 | 5.4 | · | -11.7 | · | ·
CCOC(=O)C1(CCOc2ccccc2)CCN(Cc2ccncc2)CC1 | -55.3 | 3.1 | 0.2 | -1.8 | 2.5 | 8.9 | · | ·
CC(=O)c1c(C)oc2ccc(NS(=O)(=O)c3ccc(F)cc3C)cc12 | -4.8 | 1.4 | 1.4 | 5.9 | 2.7 | 69.7 | 56.7 | 60.6
COc1cc(/C=C(\C#N)c2nc3ccc(C)cc3[nH]2)c([N+](=O)[O-])cc1OC | -10.1 | 4.6 | 0.3 | 0.0 | -2.7 | 12.2 | · | ·
Cc1cccc(-n2ncc(C(=O)NC3CCCC3)c2C2CCN(C(=O)OC(C)(C)C)CC2)c1 | 19.4 | -0.2 | 0.1 | -0.4 | 12.4 | -0.6 | · | ·
COc1ccc(CNS(=O)(=O)c2ccc3c(c2)NC(=O)C(C)S3)cc1 (stereo not given) | -46.3 | 2.2 | 0.0 | 1.3 | -11.9 | 23.6 | · | ·
COc1cc(/C=C2\CC/C(=C\c3cc(OC)c(O)c(OC)c3)C2=O)cc(OC)c1O | 9.2 | 7.2 | -0.2 | 13.8 | -1.0 | 77.2* | 96.4* | 67.4
CCn1nnc2cc(C(=O)OCC(=O)N(C)Cc3cccc(F)c3)ccc21 | -2.5 | · | 0.1 | 0.2 | -13.6 | 6.9 | · | ·
O=C(CS(=O)(=O)c1ccc(Cl)cc1)Nc1nnc(-c2cccs2)o1 | 10.7 | -0.4 | 0.0 | -1.6 | -1.1 | -18.7 | · | ·
COc1cccc(C(C(=O)NC2CCCC2)N2CCN(c3cc(C)ccc3C)CC2)c1OC (stereo not given) | · | · | 0.2 | 0.4 | · | · | · | ·
CN(C)S(=O)(=O)N1CCC(Oc2cccc(C(=O)NC3CCCCCC3)c2)CC1 | -12.6 | -2.8 | 3.0 | 11.2 | 17.9 | 90.9* | 60.4 | 53.7
O=C(Nc1cccc(C(F)(F)F)c1)C1CCN(S(=O)(=O)c2ccc(N3CCCC3=O)cc2)CC1 | 5.6 | 4.7 | 1.7 | 49.9 | -0.5 | 84.7* | 90.3* | 67.6
COc1ccc(C2CC(c3ccccc3O)=NN2c2ccccc2)cc1 (stereo not given) | 11.8 | 3.0 | -0.1 | 0.4 | 3.3 | 1.9 | · | ·
C=C1C(=O)OC2C=C(CO)C3OC3C3OC3(C)CC(OC(=O)/C(=C/C)COC(C)=O)C12 (stereo not given) | · | · | -0.3 | -0.5 | · | 85.8* | 30.3 | 20.6
COc1cc(C(=O)Nc2cccnc2)cc(OC)c1OC | 23.1 | 2.2 | -0.1 | 0.1 | -0.8 | -12.9 | · | ·
SMILES | 697 NFkB inh | NR2E3 ag-1 | aDG glyco act | MPTP inh | Jurkat NFkB inh | NR2E3 ag-2 | NR2E3 ag confirm | GAL4-VP16 luc
Cc1ccc(OCc2nc(-c3ccccn3)no2)c(Br)c1 | -201.7 | -3.0 | 0.1 | -2.1 | -89.2 | -132.9 | · | ·
COc1ccc(O)c(/C=N/Nc2nc(Nc3ccccc3)nc(-n3nc(C)cc3C)n2)c1 | 28.2 | 2.2 | -0.7 | -1.5 | 19.8 | 96.4* | 11.2 | -78.1
Cc1ccccc1NC(=S)NCCC(c1ccccc1)c1ccccc1 | 11.5 | 0.4 | 1.6 | 0.5 | 2.9 | 50.3 | 10.8 | 9.8
CCOC(=O)c1c(NC(=O)/C=C/C(=O)O)sc(C)c1-c1ccc(C(C)(C)C)cc1 | 32.4 | 0.0 | 1.5 | -2.7 | -2.0 | 53.2 | 50.9 | 7.6
CC(C(=O)Nc1ccc(OCc2ccccc2)cc1)N1CCCC1 (stereo not given) | -14.0 | 0.6 | 0.5 | 0.5 | -33.0 | -16.6 | · | ·
O=[N+]([O-])c1ccc(Sc2cccc3cccnc23)c([N+](=O)[O-])c1 | 0.7 | 1.5 | -0.4 | 0.4 | 38.9 | 78.4* | 12.3 | -23.6
CCn1c2c(c(=N)c3c1CCC3)CCCC2 | -8.7 | 1.6 | -0.2 | 2.1 | 41.3 | -18.5 | · | ·
O=C1Nc2ccc(S(=O)(=O)NCC3CCCO3)c3cccc1c23 (stereo not given) | 6.4 | -3.0 | -0.4 | -0.1 | -8.4 | -9.2 | · | ·
COc1ccc(CCN(C)S(=O)(=O)c2cn(C)c(=O)n(C)c2=O)cc1OC | -11.2 | 1.2 | 1.1 | -1.2 | -12.3 | 5.7 | · | ·
CCOC(=O)CN1C(=O)CC(c2ccc([N+](=O)[O-])cc2)C1=O (stereo not given) | 14.7 | 2.8 | 0.2 | 3.7 | 0.5 | 1.6 | · | ·
Cc1ccccc1N=Nc1c(C)[nH]n(C(N)=S)c1=O | -52.8 | -4.7 | 0.2 | 1.4 | -18.5 | 57.7 | -0.3 | -6.6
COCc1c(C#N)c(NCCc2ccccc2)nc(C)c1[N+](=O)[O-] | -44.0 | -2.5 | 0.8 | 14.0 | -10.0 | -10.7 | · | ·
CC(=O)Nc1ccc(S(=O)(=O)N2CCN(c3nc(NC4CCCC4)c4ccccc4n3)CC2)cc1 | 12.7 | 3.6 | 1.4 | 0.7 | 14.8 | 4.5 | · | ·
CNS(=O)(=O)c1ccc2c3c(cccc13)C(=O)N2C | 9.1 | 1.5 | 0.1 | 0.7 | 5.2 | -25.9 | · | ·
